Reference: ChEMBL document CHEMBL1148521, “Synthesis, antitumor activity, and mechanism of action of benzo[a]pyrano[3,2-h]acridin-7-one analogues of acronycine” (J Med Chem, 2006)
Active and inactive are the calls of the source. No cut-off for these calls is given here.

Columns and labels:
L1210 [1] = test: Antiproliferative activity against mouse L1210 cell line by MTT assay; assay type: functional, cell-based
Procedure, shortened: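 L1210 cells cultured in RPMI 1640 with 10% fetal calf serum, 2 mM glutamine, penicillin/streptomycin and 10 mM HEPES pH 7.4. Exposed to nine serial drug dilutions in triplicate for 48 h (four doubling times), then read by tetrazolium (MTT) assay. IC50 is the concentration cutting optical density by 50% versus untreated controls; mean of at least three independent experiments.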

KB 3-1 = test: Antiproliferative activity against human KB-3-1 cell line by MTT assay; assay type: functional, cell-based
Procedure, shortened: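 KB-3-1 cells grown in DMEM with 10% fetal calf serum, 2 mM glutamine, penicillin/streptomycin and 10 mM HEPES pH 7.4. Microculture tetrazolium assay: nine serial drug dilutions in triplicate for 96 h (four doubling times). IC50 is the concentration halving optical density relative to untreated controls; mean of at least three separate experiments.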

Nucleic Acid = test: Alkylation of DNA at 50 uM by gel shift assay; assay type: nucleic-acid assay
Procedure, shortened: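 Radiolabeled 117-bp pBS DNA fragment (EcoRI/PvuII cut, 3′-end-labeled at EcoRI site with [³²P]dATP, gel-purified) incubated with drug at 50 µM in 1 mM Na cacodylate pH 7.0, dark, room temperature, 2 h or 24 h. Resolved on native polyacrylamide gel in TBE; bound versus free DNA scored as strong, weak or no alkylation.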

L1210 [2] = test: Cell cycle arrest in L1210 cell line by accumulation at S phase at 5 uM after 21 hrs; assay type: functional, Mus musculus
Procedure, shortened: (§1)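 L1210 cells at 5 × 10⁵ cells/mL treated 21 h with various drug concentrations. Then ethanol-fixed (70%), washed, and stained 30 min at 20 °C in PBS with 100 µg/mL RNase and 50 µg/mL propidium iodide. Flow cytometry on 10 000 cells per sample. Highest percentage of S-phase cells reported with the concentration giving it.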

L1210 [3] = test: Cell cycle arrest in L1210 cell line by accumulation at S phase after 21 hrs; assay type: functional, cell-based; details: Mus musculus; procedure, shortened: as §1
L1210 [4] = test: Cell cycle arrest in L1210 cell line by accumulation at S phase at 10 uM after 21 hrs; assay type: functional, Mus musculus; procedure, shortened: as §1
L1210 [5] = test: Cell cycle arrest in L1210 cell line by accumulation at S phase at 2.5 uM after 21 hrs; assay type: functional, Mus musculus; procedure, shortened: as §1
L1210 [6] = test: Cell cycle arrest in L1210 cell line by accumulation at S phase at 0.25 uM after 21 hrs; assay type: functional, Mus musculus; procedure, shortened: as §1
MC-38 = test: Antiproliferative activity against mouse C38 cell line implanted in B6D2F1 mouse at 4 mg/kg, iv; assay type: functional

| Compound | IC50 (L1210 [1]) [nM] | IC50 (KB 3-1) [nM] | Activity (Nucleic Acid) | Activity (L1210 [2]) [%] | Activity (L1210 [3]) | Activity (L1210 [4]) [%] | Activity (L1210 [5]) [%] | Activity (L1210 [6]) [%] | Activity (MC-38) [%] |
| --- | --- | --- | --- | --- | --- | --- | --- | --- | --- |
| C=CCCC(=O)O[C@@H]1[C@H](O)c2c(cc(OC)c3c(=O)c4c5ccccc5ccc4n(C)c23)OC1(C)C (racemic) | 800 | 250 | inactive | 70 |  |  |  |  |  |
| CCC(=O)O[C@@H]1[C@H](O)c2c(cc(OC)c3c(=O)c4c5ccccc5ccc4n(C)c23)OC1(C)C (racemic) | 500 | 100 | Active | 69 |  |  |  |  |  |
| COc1cc2c(c3c1c(=O)c1c4ccccc4ccc1n3C)[C@@H](O)[C@@H](O)C(C)(C)O2 (racemic) | 49000 | 32000 | inactive |  |  |  |  |  |  |
| COc1cc2c(c3nc4ccc5ccccc5c4c(O)c13)C(=O)C(O)C(C)(C)O2 (centres undefined) | 500 | 2000 | inactive |  | inactive |  |  |  |  |
| COc1cc2c(c3c1c(=O)c1c4ccccc4ccc1n3C)[C@@H](OC(=O)CC(C)C)[C@@H](OC(=O)CC(C)C)C(C)(C)O2 (racemic) | 700 | 150 | Active |  |  | 60 |  |  |  |
| COc1cc2c(c3c1c(=O)c1c4ccccc4ccc1n3C)[C@@H](O)[C@@H](OC(=O)c1ccccc1)C(C)(C)O2 (racemic) | 800 | 300 | Active |  |  |  | 73 |  |  |
| C=CCCC(=O)O[C@@H]1[C@H](OC(C)=O)c2c(cc(OC)c3c(=O)c4c5ccccc5ccc4n(C)c23)OC1(C)C (racemic) | 700 | 100 | Active | 78 |  |  |  |  |  |
| COc1cc2c(c3c1c(=O)c1c4ccccc4ccc1n3C)[C@@H](O)[C@@H](OC(=O)CC(C)C)C(C)(C)O2 (racemic) | 1000 | 200 | Active | 73 |  |  |  |  |  |
| C=CCCC(=O)O[C@@H]1c2c(cc(OC)c3c(=O)c4c5ccccc5ccc4n(C)c23)OC(C)(C)[C@@H]1OC(=O)CCC=C (racemic) | 500 | 130 | Active |  |  | 66 |  |  |  |
| COc1cc2c(c3c1c(=O)c1ccccc1n3C)C=CC(C)(C)O2 [ACRONINE] | 23000 | 3700 |  |  |  |  |  |  |  |
| COc1cc2c(c3nc4ccc5ccccc5c4c(OC)c13)[C@@H](OC(C)=O)[C@@H](OC(C)=O)C(C)(C)O2 (racemic) | 8000 | 7200 | inactive |  |  |  |  |  |  |
| COc1cc2c(c3c1c(=O)c1c4ccccc4ccc1n3C)[C@@H](OC(C)=O)[C@@H](OC(=O)CC(C)C)C(C)(C)O2 (racemic) | 800 | 100 | Active | 76 |  |  |  |  |  |
| COc1cc2c(c3c1c(=O)c1c4ccccc4ccc1n3C)[C@H]1OC(=O)O[C@H]1C(C)(C)O2 (racemic) | 60 | 15 | inactive |  |  |  |  | 64 |  |
| COc1cc2c(c3c1c(=O)c1cc4ccccc4cc1n3C)[C@@H](OC(C)=O)[C@@H](OC(C)=O)C(C)(C)O2 (racemic) | 700 | 100 | Active | 73 |  |  |  |  |  |
| COc1cc2c(c3c1c(=O)c1c4ccccc4ccc1n3C)C=CC(C)(C)O2 [BENZO[A]ACRONYCINE] | 2500 | 8600 |  |  | inactive |  |  |  |  |
| COc1cc2c(c3nc4ccc5ccccc5c4c(OC)c13)[C@@H](O)[C@@H](O)C(C)(C)O2 (racemic) | 1400 | 6300 | inactive |  |  |  |  |  |  |
| CCC(=O)O[C@@H]1c2c(cc(OC)c3c(=O)c4c5ccccc5ccc4n(C)c23)OC(C)(C)[C@@H]1OC(=O)CC (racemic) | 500 | 100 | Active | 70 |  |  |  |  |  |
| CCN(CC)C(=O)O[C@@H]1c2c(cc(OC)c3c(=O)c4c5ccccc5ccc4n(C)c23)OC(C)(C)[C@@H]1OC(=O)N(CC)CC (racemic) | 900 | 800 | Active |  |  | 43 |  |  |  |
| COc1cc2c(c3c1c(=O)c1c4ccccc4ccc1n3C)[C@@H](O)[C@@H](OC(C)=O)C(C)(C)O2 (racemic) | 700 | 200 | Active | 76 |  |  |  |  |  |
| COc1cc2c(c3c1c(=O)c1c4ccccc4ccc1n3C)[C@@H](OC(C)=O)[C@@H](OC(C)=O)C(C)(C)O2 (racemic) | 700 | 150 | Active | 68 |  |  |  |  | > 80 |
| COc1cc2c(c3nc4ccc5ccccc5c4c(OC)c13)C=CC(C)(C)O2 | 28000 | 33000 |  |  |  |  |  |  |  |
| COc1cc2c(c3c1c(=O)c1c4ccccc4ccc1n3C)C(=O)[C@@H](OC(C)=O)C(C)(C)O2 | 2000 | 6300 | inactive |  |  |  |  |  |  |
| COc1cc2c(c3c1c(=O)c1c4ccccc4ccc1n3C)[C@@H](O)[C@@H](OC(=O)N(C)C)C(C)(C)O2 (racemic) | 500 | 100 | Active |  |  | 73 |  |  |  |
